Experimental data taken from ChEMBL document CHEMBL1123566, “Synthesis and cardiac electrophysiological activity of 2- and 3-[(substituted phenyl)alkyl]quinuclidines. Structure-activity relationships” (1987).

What was measured:
Canis familiaris [1] = experiment: Mean arterial blood pressure was determined by intraduodenal administration of two dosages of 10 mg/kg of (high dose) compound in anesthetized dogs. Value was reported for experiment 3; assay type: functional, Canis lupus familiaris
Summary of the method: (§1)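 Anesthetized dogs, usually given two intraduodenal doses, with the second dose cumulative (low/high). Left ventricular FRP and CT were determined at 15, 30 and 45 min after dosing. HR and BP were measured during nonpacing intervals. Values are % change from control at low/high dose, for individual animals. The vehicle-stability set used 5% dextrose in water/tragacanth (n = 8).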

Canis familiaris [2] = experiment: Left ventricular refractory period was determined by intraduodenal administration of two dosages of 1 mg/kg of (low dose) compound in anesthetized dogs. Value was reported for experiment 2; assay type: functional, Canis lupus familiaris, Cardiac ventricle; summary of the method: as §1
Canis familiaris [3] = species: Canis familiaris; experiment: In vitro electrophysiological evaluation in canine cardiac ventricular muscle reported as maximum % change for functional refractory period (FRP) at 0.1-10 uM concentration range; parameters: species or system Canis lupus familiaris, Muscle tissue
Canis familiaris [4] = experiment: Left ventricular refractory period was determined by intraduodenal administration of two dosages of 1 mg/kg of (low dose) compound in anesthetized dogs. Value was reported for experiment 3; assay type: functional, Canis lupus familiaris, Cardiac ventricle; summary of the method: as §1

## CCCCCCC[N+](CC)(CC)CCCCc1ccc(Cl)cc1.O=P([O-])(O)O [CLOFILIUM PHOSPHATE]
Canis familiaris [1]
  Mean blood pressure: 4%
Canis familiaris [2]
  LV FRP: -1%
Canis familiaris [3]
  FRP: 38%
Canis familiaris [4]
  LV FRP: 4%
